For assay [1], the system named is Panel NCI-60 (60 carcinoma cell lines). Description: Growth inhibitory power against human cancer cell line; (Range=-4.04 to -6.08). The assay is classed as functional. The method, boiled down:
(§1)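 NCI 60 human tumour cell line panel, entered after a three-cell-line prescreen. Five concentrations at 10-fold dilutions: 10-4, 10-5, 10-6, 10^-7 and 10^-8 M. Results given as log values of growth inhibitory power (GI50) and cytostatic effect.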

The test system is the same in assay [2]. Put plainly: Cytostatic effect against human cancer cell line; (Range=-4.01 to -5.65). The format is functional. As to conditions: read-out: Log TGI (converted). The procedure, abridged:
as §1

The test system is the same in assay [3]. Description: Cytotoxic effect against human cancer cell line; (Range=-4.01 to -5.01). The assay is classed as functional. The procedure, abridged:
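NCI 60-cell-line panel, tested at five 10-fold dilutions from 10^-4 M down to 10^-8 M. Results are expressed as log values of growth inhibitory power (GI50) and cytostatic effect.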

For assay [4], the species on record is Rattus norvegicus. Put plainly: Compound was tested against rat liver mitochondria respiration; Activity as respiratory control index measured as TMPD test complex IV activity adding ascorbate. The format is functional. The method, boiled down:
(§2)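 Isolated coupled rat liver mitochondria; compound at 35 µM. Oxygen consumption was measured polarographically with a Clark electrode. Reactions were started with a saturating amount of substrate: glutamate/malate (NADH-O2), succinate (succinate-O2) or ascorbate/TMPD (Complex IV). The uncoupled rate was obtained by adding 2,4-dinitrophenol. The respiratory control index was also derived. Rates are in ngA oxygen/min/mg protein, mean of five and eight independent measures.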

Assay [5] is filed under the species Rattus norvegicus. Put plainly: Inhibitory effect on mitochondrial respiration in coupled rat liver mitochondria at 35 uM concentration measured as succinate-O2 activity adding succinate; State 3.
The next assay deals with COLO 205. Put plainly: Growth inhibitory power against human colon (COLO 205) cell line. The format is functional. The method, boiled down:
as §1

Assay [6] is filed under the species Rattus norvegicus. Description: Compound was tested against rat liver mitochondria respiration; Activity as respiratory control index measured as NADH-O2 activity adding glutamate/malate. The assay is classed as functional. The procedure, abridged:
as §2

The species named for assay [7] is Rattus norvegicus. Description: Inhibitory effect on mitochondrial respiration in […]-uncoupled rat liver mitochondria; Activity measured as succinate-O2 activity adding succinate. The assay is classed as functional. The procedure, abridged:
as §2

The species named for assay [8] is Rattus norvegicus. Description: Inhibitory effect on mitochondrial respiration in coupled rat liver mitochondria at 35 uM concentration measured as TMPD test complex IV activity adding ascorbate; State 4.
Assay [9] is filed under the species Rattus norvegicus. Description: Inhibitory effect on mitochondrial respiration in […]-uncoupled rat liver mitochondria; Activity measured as TMPD test complex IV activity adding ascorbate. The format is functional. The procedure, abridged:
as §2

Another assay concerns RXF 393. Description: Growth inhibitory power against human renal (RXF 393) cell line. The format is functional. The procedure, abridged:
as §1

Assay [10] is filed under the species Rattus norvegicus. Put plainly: Compound was tested against rat liver mitochondria respiration; Activity as respiratory control index measured as succinate-O2 activity adding succinate. The format is functional. The procedure, abridged:
as §2

Assay [11] is filed under the species Rattus norvegicus. Description: Inhibitory effect on mitochondrial respiration in coupled rat liver mitochondria at 35 uM concentration measured as NADH-O2 activity adding glutamate/malate; State 3.
Assay [12] is filed under the species Rattus norvegicus. Put plainly: Inhibitory effect on mitochondrial respiration in […]-uncoupled rat liver mitochondria; Activity measured as NADH-O2 activity adding glutamate/malate. The assay is classed as functional. The method, boiled down: as §2
The species entered for assay [13] is Rattus norvegicus. Description: Inhibitory effect on mitochondrial respiration in coupled rat liver mitochondria at 35 uM concentration measured as TMPD test complex IV activity adding ascorbate; State 3.
The next assay deals with K562. Put plainly: Growth inhibitory power against human leukemia (K-562)cell line. The format is functional. The procedure, abridged: as §1
Assay [14] is filed under the species Rattus norvegicus. Put plainly: Inhibitory effect on mitochondrial respiration in coupled rat liver mitochondria at 35 uM concentration measured as succinate-O2 activity adding succinate; State 4.
For another assay, the system named is OVCAR-3. Put plainly: Growth inhibitory power against human ovarian (OVCAR-3) cell line cell line. The format is functional. The procedure, abridged: as §1
The species named for assay [15] is Rattus norvegicus. Description: Inhibitory effect on mitochondrial respiration in coupled rat liver mitochondria at 35 uM concentration measured as NADH-O2 activity adding glutamate/malate; State 4.

As for `COc1cc(-c2nc3sccn3c2/C=N/N=C(N)N)c([N+](=O)[O-])cc1OC`, the GI50 in assay [1] is under 832 nM. Also, the TGI in [2] is under 2240 nM. The same compound gave an LC50 (50% lethal concentration) in assay [3] of under 9770 nM.
The matching figures for `COc1ccc(OC)c([N+](=O)[O-])c1-c1nc2scc(C)n2c1/C=N/N=C(N)N`: under 832 nM, under 2240 nM and under 9770 nM.
For `COc1ccc(OC)c2c1ncc1c2nc2sccn21` the same measures were under 832 nM, under 2240 nM and under 9770 nM.
The matching figures for `COc1ccc(-c2nc3sccn3c2/C=N/N=C(N)N)cc1OC`: under 832 nM, under 2240 nM and under 9770 nM.
In assay [1], `N=C(N)N/N=C/c1c(-c2cc(O)ccc2O)nc2sccn12` showed a GI50 of under 832 nM. Also, the total growth inhibition concentration (TGI) in assay [2] is under 2240 nM. Moreover, in assay [3], the LC50 (50% lethal concentration) was under 9770 nM.
Compound `COc1ccc(OC)c([N+](=O)[O-])c1-c1nc2n(c1/C=N/N=C(N)N)CCS2` gave a GI50 in assay [1] of under 832 nM. Moreover, in assay [2], the TGI is under 2240 nM. The LC50 (50% lethal concentration) in assay [3] was under 9770 nM.
For `COc1cc(OC)c([N+](=O)[O-])cc1-c1nc2sccn2c1/C=N/N=C(N)N` the same measures were under 832 nM, under 2240 nM and under 9770 nM.
In assay [1], `COc1cc([N+](=O)[O-])c(OC)cc1-c1nc2sc(C)cn2c1/C=N/N=C(N)N` gave a 50% growth inhibitory concentration (GI50) of under 832 nM. Moreover, the TGI in assay [2] is under 2240 nM. The compound also gave an LC50 (50% lethal concentration) in [3] of under 9770 nM.
The matching figures for `COc1ccc(OC)c(-c2nc3sccn3c2/C=N/N=C(N)N)c1`: under 832 nM, under 2240 nM and under 9770 nM.
The matching figures for `COc1ccc(OC)c([N+](=O)[O-])c1-c1nc2sc(C)cn2c1/C=N/N=C(N)N`: under 832 nM, under 2240 nM and under 9770 nM.
The matching figures for `COc1cc([N+](=O)[O-])c(OC)cc1-c1nc2scc(C)n2c1/C=N/N=C(N)N`: under 832 nM, under 2240 nM and under 9770 nM.
As to `COc1cc([N+](=O)[O-])c(OC)cc1-c1nc2sc(C)c(C)n2c1/C=N/N=C(N)N`, the 50% growth inhibitory concentration (GI50) in [1] was under 832 nM. In assay [2], the TGI is under 2240 nM. In [3], the LC50 (50% lethal concentration) is under 9770 nM.
Regarding `COc1cc([N+](=O)[O-])c(OC)cc1-c1nc2sc(Cl)cn2c1/C=N/N=C(N)N`, the Actvity in the assay listed under Rattus norvegicus [4] worked out at 1.5; in the assay filed under Rattus norvegicus [6], 2.3; in the assay listed under Rattus norvegicus [10], 1.7. The Actvity (ngAoxigen/min/mg of RLM) in the assay listed under Rattus norvegicus [5] was 54.9; in the assay filed under Rattus norvegicus [7] it was 81.7; in the assay listed under Rattus norvegicus [8] it was 98; in the assay filed under Rattus norvegicus [9], 158; in the assay listed under Rattus norvegicus [11], 47.7; in the assay listed under Rattus norvegicus [12], 74.2. Besides, the figures for the Actvity (ngAoxigen/min/mg of RLM) in the assay listed under Rattus norvegicus [13], in the assay filed under Rattus norvegicus [14] and in the assay listed under Rattus norvegicus [15] were 142, 33.4 and 23.1, respectively. The GI50 in the assay on COLO 205 is 1550 nM; in the assay with RXF 393, 1450 nM; in the assay on K562 it was 1910 nM; with OVCAR-3, 589 nM.
Turning to `N=C(N)N/N=C/c1c(-c2ccc(O)c(O)c2)nc2sccn12`, the concentration for 50% growth inhibition (GI50) in assay [1] is under 832 nM. The TGI in [2] was under 2240 nM. For the same compound, in assay [3], the LC50 (50% lethal concentration) was under 9770 nM.
`N=C(N)/N=N/c1ccc(NNC(=N)N)c2ncc3c(nc4sccn43)c12` had a concentration for 50% growth inhibition (GI50) in [1] of under 832 nM. For the same compound, the TGI in assay [2] was under 2240 nM. Also, the LC50 (50% lethal concentration) in assay [3] was under 9770 nM.
In the case of `COc1ccc(OC)c([N+](=O)[O-])c1-c1nc2sc(C)c(C)n2c1/C=N/N=C(N)N`, the concentration for 50% growth inhibition (GI50) in assay [1] is under 832 nM. Also, the TGI in assay [2] was under 2240 nM. Besides, the LC50 (50% lethal concentration) in assay [3] was under 9770 nM.
Compound `CCCc1cn2c(/C=N/N=C(N)N)c(-c3c(OC)ccc(OC)c3[N+](=O)[O-])nc2s1` had a 50% growth inhibitory concentration (GI50) in assay [1] of under 832 nM. The total growth inhibition concentration (TGI) in assay [2] was under 2240 nM. This compound showed an LC50 (50% lethal concentration) in [3] of under 9770 nM.
The matching figures for `O=C1C=CC(=O)c2c1ncc1c2nc2sccn21`: under 832 nM, under 2240 nM and under 9770 nM.
The matching figures for `COc1cc2ncc3c(nc4sccn43)c2cc1OC`: under 832 nM, under 2240 nM and under 9770 nM.
With `CC(/C=N/NC(=N)N)=N/NC(=N)N`, the Actvity in the assay listed under Rattus norvegicus [4] amounted to 1.7; in the assay filed under Rattus norvegicus [6], 4.9; in the assay listed under Rattus norvegicus [10] it was 3.7. Moreover, the Actvity (ngAoxigen/min/mg of RLM) stood at 141 in the assay filed under Rattus norvegicus [5]; 169 in the assay filed under Rattus norvegicus [7]; 91.1 in the assay listed under Rattus norvegicus [8]; 156 in the assay listed under Rattus norvegicus [9]; 80 in the assay listed under Rattus norvegicus [11]; 106 in the assay filed under Rattus norvegicus [12]. The results for the Actvity (ngAoxigen/min/mg of RLM) in the assay filed under Rattus norvegicus [13], in the assay listed under Rattus norvegicus [14] and in the assay filed under Rattus norvegicus [15] were 128, 39.2 and 17.9, respectively.
Turning to `COc1cc([N+](=O)[O-])c(OC)cc1-c1nc2n(c1/C=N/N=C(N)N)CCS2`, in assay [1], the GI50 was under 832 nM. Besides, the concentration for total growth inhibition (TGI) in assay [2] was under 2240 nM. The same compound had an LC50 (50% lethal concentration) in [3] of under 9770 nM.
On to `COc1ccc(OC)c([N+](=O)[O-])c1-c1nc2sccn2c1/C=N/N=C(N)N`, for which the GI50 in [1] was under 832 nM. Moreover, the TGI in assay [2] was under 2240 nM. Besides, the LC50 (50% lethal concentration) in assay [3] is under 9770 nM.
For `COc1ccc(OC)c([N+](=O)[O-])c1-c1nc2sc(Cl)cn2c1/C=N/N=C(N)N` the same measures were under 832 nM, under 2240 nM and under 9770 nM.
The matching figures for `COc1cc([N+](=O)[O-])c(OC)cc1-c1nc2sccn2c1/C=N/NC(=N)N`: under 832 nM, under 2240 nM and under 9770 nM.

(Values after ChEMBL document CHEMBL1143617, “Potential antitumor agents. 37. Synthesis and antitumor activity of guanylhydrazones from imidazo[2,1-b]thiazoles and from the new heterocyclic system thiazolo[2',3':2,3]imidazo[4,5-c]quinoline” (2005).)
